Screens as filed in PubChem.
An excerpt weighted towards active compounds, which were near 2.1% of everything screened.
Arbovirus inh – antivirals against arbovirus infection, primary screen, cell-based, full library, 10K replicate subset; arbovirus infection cell-based antiviral screen; inhibition, % at 10 µM; hit rate 0.37% among 200,000; in the data active = inhibition above about 30%
Autophagy HCS – autophagy modulators in MEF cells, primary screen, imaging, high-content, MEF GFP-LC3; MEF GFP-LC3 puncta imaging; test concentration mostly 10 µM; calls only at 10 µM (by protocol); hit rate 0.98% among 190,000;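 active = percentage of spot-positive cells more than 3 SD above its plate mean, without a fluorescence outlier flag or 80% toxicity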;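 note: spot-positive cell cutoff set from DMSO-treated cells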
PKD1 inh – inhibitors of human PKD1 kinase, biochemical, fluorescence polarization; inhibition, % (test concentration not listed); Serine/threonine-protein kinase D1 (Homo sapiens), Q15139; hit rate 0.056% among 200,000; PKD1 kinase fluorescence polarization assay; in the data active = inhibition above about 50%
Ins promoter up – insulin promoter activators in MIN6 cells, imaging, high-content screening, mouse beta cells. MIN6 insulin promoter-GFP reporter; active compounds read high. z-score at 5 µM. hit rate 0.3% among 190,000. AID 1625, 2009;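 active = z-score above 3 at 5 µM with at least 500 cells counted in the well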
RBBP9 inh – human RBBP9 inhibitors, primary screen, biochemical, fluorescence polarization, FP-Rh probe, HTS | Serine hydrolase RBBP9 (Homo sapiens), O75884 | recombinant RBBP9 | inhibition, % at 7.94 µM | hit rate 0.2% among 220,000 | AID 1515, 2009;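 active = inhibition above the campaign mean of all tested compounds plus 3 SD, cut at about 14% in these data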;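 note: plate controls were DMSO wells with RBBP9 for no effect and wells lacking RBBP9 protein for full effect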
Target sequence (O75884 whole entry, looked up): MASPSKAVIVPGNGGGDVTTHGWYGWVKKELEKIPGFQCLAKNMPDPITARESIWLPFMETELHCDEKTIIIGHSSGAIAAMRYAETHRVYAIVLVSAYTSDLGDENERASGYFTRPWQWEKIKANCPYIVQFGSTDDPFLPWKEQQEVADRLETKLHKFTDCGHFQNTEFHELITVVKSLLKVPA
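Material: RBBP9 protein. Amount: RBBP9 at 2.5 µM in dispensed solution, before mixing. Schedule: 30 min then 45 min, 25 °C. Medium: Tris buffer pH 8.0, NaCl, Pluronic. Measured by: fluorescence polarization. Measure: percent inhibition from mP, scaled between DMSO and no-protein wells. Replication: one well per compound.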
INS promoter inh – inhibitors of insulin promoter-driven GFP, primary screen, imaging, TRM-6 cells, eGFP reporter, cell count; AID 1273, 2008; reporter expression induced with tamoxifen; inhibition, % at 2 µM; hit rate 0.9% among 130,000;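 active = inhibition above the mean plus 3 SD, with well images judged a real hit on visual review, cut at about 60% in these data, passing the limit was not always enough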
RBBP9 inh conf – human RBBP9 inhibitors, retest, confirmation, biochemical, fluorescence polarization, FP-Rh probe, triplicate | shares compounds with RBBP9 inh | inhibition, % at 7.94 µM | recombinant RBBP9 | hit rate 36% among 410;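 active = inhibition above the hit cutoff derived for the primary screen, cut at about 15% in these data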;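 note: 0% = RBBP9 with DMSO and 100% = wells lacking RBBP9 protein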
* = called active by the depositor; i = inactive; ? = inconclusive; · = no result given.

SMILES	Arbovirus inh	Autophagy HCS	PKD1 inh	Ins promoter up	RBBP9 inh	INS promoter inh	RBBP9 inh conf
CCCN1C(=O)S/C(=C/c2ccc(N3CCOCC3)o2)C1=O	·	·	·	·	14*	·	2
O=C(Oc1ccc(C(=S)N2CCC(O)CC2)cc1)c1ccc(Cl)cc1	-1	i	0	0.99	20*	·	29*
Cc1cc(C2=NNC(=NC3CC3)SC2)c(C)n1-c1ccccc1	0	i	3	0.53	58*	·	22*
CN1CCN(C(=O)C2(NC(=O)Nc3ccccc3Cl)CCCCC2)CC1	7	i	-7	·	-1	-58	·
O=C(COC(=O)/C=C/c1cccs1)Nc1nc(-c2cccc(Br)c2)cs1	·	·	·	-0.18	17*	·	27*
CCOP(=O)(OCC)C(Nc1cc(Cl)cc(Cl)c1)c1cccc(O)c1 (stereo not given)	-6	i	4	-0.02	-5	-5	·
COc1ccc(C2Nc3cccc4cccc(c34)N2)cc1	-1	i	-4	0.07	25*	·	21*
Cc1noc(C)c1CSc1nnc2c(C)cc3ccccc3n12	·	i	-9	·	3	-9	·
CC(C)c1ccccc1NC(=O)CNCCc1ccc(C(F)(F)F)cc1	·	·	·	0.17	17*	·	4
O=C1c2ccccc2-c2onc3ccc(N4CCCC4)c1c23	-39	i	2	0.43	46*	-218	16*
Cc1cccc(C(=O)Nc2sc(-c3ccccc3)cc2C(=O)O)c1	·	·	·	0.03	-6	·	·
O=C(N/N=C/c1ccc(N2CCCCC2)o1)c1ccccc1	0	i	-4	0.02	-1	36	·
Cc1ccc(Nc2nc(N)nc(CN3CCCCCC3)n2)cc1	0	i	-2	0.05	-2	3	·
NNC(=O)c1cc(-c2ccc(N)cc2)nc2ccc(Br)cc12	·	·	·	-0.12	15*	·	69*
CC(C)C(=O)NNc1ccc(C(F)(F)F)cn1	·	·	·	0.25	4	·	·
Cc1ccc(S(=O)(=O)/N=C2/C=C(C3C(=O)CC(C)(C)CC3=O)C(=O)c3ccccc32)cc1	-22	i	13	-0.07	1	17	·
Oc1cc(-n2cccn2)c(O)cc1-n1cccn1	·	·	·	0.15	63*	·	76*
COc1ccc(C(=O)CSc2nc(N)nc(SC)c2C#N)cc1	-1	i	-2	-0.61	1	39	·
O=C(CSc1nc2ccccc2c(=O)n1-c1ccc(F)c(Cl)c1)Nc1cccc(S(=O)(=O)N2CCOCC2)c1	3	i	-2	-0.25	-20	0	·
COc1ccc(-c2cc(=O)c3ccccc3[nH]2)cc1	-3	i	1	-0.75	-5	-33	·
CCNc1c2c3c(cccc3n(C)c1=O)C(=O)c1ccccc1-2	-16	?	-15	·	22*	-171	37*
Cc1ccc(-n2ncc3c(NNC(=O)c4cccs4)ncnc32)cc1	4	i	11	0	-11	17	·
Cc1ccc(NC(=O)c2ccc(F)cc2)nc1	-4	i	3	0.71	-2	-8	·
c1cncc(CSc2nnc3ccc(-c4ccco4)nn23)c1	3	i	-3	0.55	3	·	·
Nc1c(C(=O)NCc2ccco2)sc2nc3c(cc12)C(=O)CCC3	-8	i	2	-0.12	0	-6	·
SMILES	Arbovirus inh	Autophagy HCS	PKD1 inh	Ins promoter up	RBBP9 inh	INS promoter inh	RBBP9 inh conf
Cc1c(C(=O)NCCCN2CCOCC2)sc2ncnc(N3CCN(c4ccccc4)CC3)c12	-1	i	-4	-0.85	-10	-16	·
Cc1cc(C)cc(-n2c(SC(C)C(=O)NCc3ccc4c(c3)OCO4)nc3ccccc3c2=O)c1 (stereo not given)	6	i	-7	-0.99	21*	-44	1
CCCN1C(=O)COc2ccc(-c3n[nH]c(=O)c4ccccc34)cc21	1	i	5	-0.42	-6	·	·
O=C(O)CN1CCN(Cc2ccccc2Cl)C1=O	·	i	1	·	16*	44	2
Cc1ccc(-c2nc(NCC3CCCO3)sc2C)cc1 (stereo not given)	12	i	-5	-0.68	-12	-18	·
COc1cc2c(cc1OC)-c1cc(NC3CCCC3)nc(=O)n1CC2	4	i	-3	0.19	4	-29	·
COc1ccc(S(=O)(=O)N(C)CC(=O)Nc2ccccc2C(F)(F)F)cc1OC	-5	i	8	-0.75	-3	23	·
CCOC(=O)c1cc(-c2ccc(C)cc2)n(CCC(=O)NCCCOC)c1C	-4	i	-6	-0.44	15*	-9	2
CN(C)c1ccc(Nc2nc(-c3cccnc3)cs2)cc1	5	i	-6	0.39	20*	·	22*
CCCCCCc1cc2cc(C(=O)Nc3cccc(OC)c3)c(=O)oc2cc1O	28	i	-6	-0.06	-5	-32	·
C=CCN1C(=O)C(C)NC1=S (stereo not given)	·	·	·	0.42	22*	·	-1
CCCC(CCC)C(=O)Nc1c[nH]c(=O)[nH]c1=O	1	i	-10	-0.03	17*	-34	6
O=C(NNC(=O)c1cc(O)c(O)c(O)c1)NC1CCCCC1	12	i	0	-0.99	14*	·	23*
Cc1cc(C)nc(SCc2ccc(C(=O)O)o2)n1	5	i	3	·	15*	·	5
CCNc1ccc2noc3c2c1C(=O)c1ccccc1-3	-19	i	41	·	28*	-371	-3
O=C1c2ccccc2C2=Nc3ccccc3SC(c3cccc(F)c3)C12 (stereo not given)	-23	i	-3	-0.74	-8	-31	·
Cn1[nH]c(=O)c(Cl)c(Cl)c1=O	-1	i	0	-0.68	-9	-11	·
NNC(=O)c1cc2ccccc2[nH]1	-19	i	-1	·	-5	·	·
CCC(NS(=O)(=O)c1ccc(C)cc1)C(=O)Nc1ccc(NC(C)=O)cc1 (stereo not given)	1	i	-5	0.81	16*	35	7
CC(CN1CCOCC1)OC(=O)CCc1ccccc1 (stereo not given)	1	i	-3	-0.63	5	·	·
CC(C)c1cc(Nc2cccc(O)c2)cc(C(C)C)c1O	·	i	-6	-0.5	16*	-27	-8
COc1ccc(OC)c(NC(=O)c2c(NC(=O)CCC(=O)O)sc3c2CCCCC3)c1	-5	i	6	-0.18	21*	21	7
CC1(C)CC(=O)C(C=NCCN2CCN(CC(=O)Nc3ccc(F)cc3)CC2)=C(O)C1	·	·	·	0.46	-3	·	·
O=C(CSc1nc(-c2ccc(F)cc2)nc2c1Cc1ccccc1O2)Nc1ccc(C(=O)O)cc1	32*	i	9	-0.51	-13	·	·
CC(C)C1/C(=N/O)CC(c2ccccc2)NC1c1ccccc1 (stereo not given)	·	·	·	0.82	15*	·	6
